Source: ChEMBL document CHEMBL1921722, “In vitro and in vivo evaluation of select kahalalide F analogs with antitumor and antifungal activities” (Bioorg Med Chem, 2011)
pIC50: −log10 of the molar value. In brackets after ≈: the same amount, converted by molar mass. Activity calls are given as the source filed them.

Assays:
Candida albicans = assay: Antimicrobial activity against Candida albicans ATCC 90028 by CLSI method; assay type: functional, organism-based
Cryptococcus neoformans = assay: Antimicrobial activity against Cryptococcus neoformans ATCC 90113 by CLSI method; assay type: functional, organism-based
Aspergillus fumigatus = assay: Antimicrobial activity against Aspergillus fumigatus ATCC 90906 by CLSI method; assay type: functional, organism-based
Pseudomonas aeruginosa = assay: Antimicrobial activity against Pseudomonas aeruginosa ATCC 27853 by CLSI method; assay type: functional, organism-based
Staphylococcus aureus = assay: Antimicrobial activity against methicillin-resistant Staphylococcus aureus ATCC 43300 by CLSI method; assay type: functional, organism-based
[1] = Acute toxicity in iv dosed mouse assessed as mortality; conditions: in vivo
Escherichia coli = assay: Antimicrobial activity against Escherichia coli ATCC 35218 by CLSI method; assay type: functional, organism-based
PC-3 = assay: Cytotoxicity against human PC3 cells by sulforhodamine B assay; assay type: functional; conditions: for GI50: read-out: GI50
Method in brief: (§1)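 NCI Developmental Therapeutics Program 60-cell-line human tumor panel screen, run at NCI. A single-concentration pre-screen was followed by a five-concentration dose-response in 10-fold steps. GI50 is the concentration that reduces growth of treated cells to half that of untreated control cells. TGI is the concentration that completely halts growth.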

[2] = tested on: Mycobacterium intracellulare; assay: Antimicrobial activity against Mycobacterium intracellular ATCC 23068 after 5 days by MABA assay; assay type: functional, organism-based; conditions: ATCC 23068, 120 h
Method in brief: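 M. intracellulare was tested by a modified Franzblau method. Samples were serially diluted in 20% DMSO/saline, run in duplicate, and inocula were adjusted by OD630. […] IC50 is 50% growth inhibition; MIC is the lowest concentration with no detectable growth.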

Fusarium sp. = assay: Antimicrobial activity against Fusarium sp. by CLSI method; assay type: functional, organism-based
A549 = assay: Cytotoxicity against human A549 cells by sulforhodamine B assay; assay type: functional; conditions: read-out: GI50
Method in brief: (§2)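 Run at NCI in the DTP 60-cell-line human tumor panel by standard procedure. Compounds were first screened at a single concentration, then tested at five tenfold-spaced concentrations. GI50 is the concentration reducing treated-cell growth to half that of untreated controls; TGI is the concentration completely halting growth.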

SK-OV-3 = assay: Cytotoxicity against human SKOV3 cells by sulforhodamine B assay; assay type: functional; conditions: read-out: GI50; method in brief: as §1
Hs-578T = assay: Cytotoxicity against human Hs578T cells by sulforhodamine B assay; assay type: functional; method in brief: as §1
DU-145 = assay: Cytotoxicity against human DU145 cells by sulforhodamine B assay; assay type: functional; conditions: read-out: GI50
Method in brief: (§3)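 Run by the NCI Developmental Therapeutics Program on its 60-line human tumour cell panel using the standard procedure. Compounds went through a single-concentration prescreen first, and those active by NCI criteria went on to a five-concentration growth-inhibition test. GI50 is the concentration that cuts growth of treated cells to half that of untreated control cells.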

COLO 205 = assay: Cytotoxicity against human COLO205 cells by sulforhodamine B assay; assay type: functional; conditions: read-out: GI50; method in brief: as §2
HT-29 = assay: Cytotoxicity against human HT-29 cells by sulforhodamine B assay; assay type: functional; conditions: read-out: GI50; method in brief: as §3
KM12 = assay: Cytotoxicity against human KM12 cells by sulforhodamine B assay; assay type: functional; conditions: read-out: GI50; method in brief: as §1
RPMI-8226 = assay: Cytotoxicity against human RPMI8226 cells by sulforhodamine B assay; assay type: functional; conditions: read-out: GI50; method in brief: as §1
NCI-H322M = assay: Cytotoxicity against human NCI-H322M cells by sulforhodamine B assay; assay type: functional; conditions: read-out: GI50; method in brief: as §1
SNB-75 = assay: Cytotoxicity against human SNB75 cells by sulforhodamine B assay; assay type: functional; conditions: read-out: GI50; method in brief: as §1
HCC 2998 = assay: Cytotoxicity against human HCC2998 cells by sulforhodamine B assay; assay type: functional; conditions: read-out: GI50; method in brief: as §3
UACC-257 = assay: Cytotoxicity against human UACC257 cells by sulforhodamine B assay; assay type: functional; conditions: read-out: GI50; method in brief: as §1

Structure (SMILES): C[C@@H]1[C@H](O)[C@@H](C)/C=C/C=C/C=C/C=C/C=C/C=C/C=C/[C@H](O[C@@H]2O[C@H](C)[C@@H](O)[C@H](N)[C@@H]2O)C[C@@H]2O[C@](O)(C[C@@H](O)C[C@@H](O)[C@H](O)CC[C@@H](O)C[C@@H](O)CC(=O)O[C@H]1C)C[C@H](O)[C@H]2C(=O)O [AMPHOTERICIN B]
- pIC50 (Candida albicans): 6.60
- MFC (Candida albicans): 1.25 µM (≈ 1.16 µg/mL)
- MIC (Candida albicans): 0.625 µM (≈ 0.578 µg/mL)
- MFC (Cryptococcus neoformans): 0.06 µM (≈ 0.0554 µg/mL)
- MIC (Cryptococcus neoformans): 0.016 µM (≈ 0.0148 µg/mL)
- MFC (Aspergillus fumigatus): 2.5 µM (≈ 2.31 µg/mL)
- MIC (Aspergillus fumigatus): 2.5 µM (≈ 2.31 µg/mL)

Structure (SMILES): C/C=C1\NC(=O)[C@H](Cc2ccccc2)NC(=O)[C@@H](C(C)C)NC(=O)[C@@H]([C@H](C)CC)NC(=O)[C@H](NC(=O)[C@H](NC(=O)[C@H](CCCN)NC(=O)[C@H]2CCCN2C(=O)[C@H](NC(=O)[C@@H](NC(=O)[C@@H](NC(=O)[C@H](NC(=O)CCCC(C)C)C(C)C)[C@@H](C)O)C(C)C)C(C)C)[C@H](C)CC)[C@H](C)OC(=O)[C@H](C(C)C)NC1=O [KAHALALIDE F]
- MFC (Candida albicans): 20 µM (≈ 29.6 µg/mL)
- MIC (Candida albicans): 10 µM (≈ 14.8 µg/mL)
- Activity (Pseudomonas aeruginosa): inactive
- Activity (Staphylococcus aureus): inactive
- MTD [1]: 0.28 mg/kg
- MFC (Cryptococcus neoformans): 5 µM (≈ 7.39 µg/mL)
- MIC (Cryptococcus neoformans): 5 µM (≈ 7.39 µg/mL)
- Activity (Escherichia coli): inactive
- GI50 (PC-3): 170 nM
- pIC50 [2]: < 4.70
- MBC [2]: > 20 µM
- MIC [2]: > 20 µM
- MFC (Aspergillus fumigatus): 20 µM (≈ 29.6 µg/mL)
- MIC (Aspergillus fumigatus): 10 µM (≈ 14.8 µg/mL)
- Activity (Fusarium sp.): Active

Structure (SMILES): CC(=O)O[C@H]1C(=O)[C@@]2(C)[C@H]([C@H](OC(=O)c3ccccc3)[C@]3(O)C[C@H](OC(=O)[C@H](O)[C@@H](NC(=O)c4ccccc4)c4ccccc4)C(C)=C1C3(C)C)[C@]1(OC(C)=O)CO[C@@H]1C[C@@H]2O [PACLITAXEL]
- GI50 (A549): 4 nM
- GI50 (SK-OV-3): 8 nM
- GI50 (Hs-578T; read-out: GI50): 3 nM
- TGI (Hs-578T; read-out: TGI): 100 nM
- GI50 (DU-145): 5 nM
- GI50 (COLO 205): 3 nM
- GI50 (HT-29): 2 nM
- GI50 (KM12): 4 nM
- GI50 (RPMI-8226): 2 nM
- GI50 (NCI-H322M): 13 nM
- GI50 (SNB-75): 4 nM
- GI50 (HCC 2998): 3 nM
- GI50 (PC-3): 4 nM
- TGI (PC-3; read-out: TGI): 10000 nM
- GI50 (UACC-257): 40 nM

Structure (SMILES): O=C(O)c1cn(C2CC2)c2cc(N3CCNCC3)c(F)cc2c1=O [CIPROFLOXACIN]
- MBC [2]: > 1 µM
- MIC [2]: 1 µM (≈ 0.331 µg/mL)
